Published values from different studies.
Each line is one published result; the experiments were not run side by side.
Target: Mitogen-activated protein kinase kinase kinase 7 (MAP3K7, Homo sapiens, UniProt O43318)
Residues used in one study (O43318 1-606): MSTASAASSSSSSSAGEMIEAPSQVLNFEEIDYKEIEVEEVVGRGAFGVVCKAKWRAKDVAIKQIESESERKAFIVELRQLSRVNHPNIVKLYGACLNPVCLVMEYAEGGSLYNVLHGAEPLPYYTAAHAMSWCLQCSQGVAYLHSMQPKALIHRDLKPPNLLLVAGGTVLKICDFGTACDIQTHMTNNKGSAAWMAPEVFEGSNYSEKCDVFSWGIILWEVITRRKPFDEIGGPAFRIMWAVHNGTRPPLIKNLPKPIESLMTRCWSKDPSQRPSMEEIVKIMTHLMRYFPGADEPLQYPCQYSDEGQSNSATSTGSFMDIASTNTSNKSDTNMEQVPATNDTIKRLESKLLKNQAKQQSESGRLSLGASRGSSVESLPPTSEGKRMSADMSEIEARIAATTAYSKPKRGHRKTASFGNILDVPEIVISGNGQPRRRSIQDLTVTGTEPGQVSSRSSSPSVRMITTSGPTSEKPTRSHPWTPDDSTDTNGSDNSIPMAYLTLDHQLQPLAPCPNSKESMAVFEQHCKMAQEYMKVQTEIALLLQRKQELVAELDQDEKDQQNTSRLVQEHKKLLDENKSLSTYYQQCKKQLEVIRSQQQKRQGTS

Structure (SMILES)	read-out	mode	technique	tested at	endpoint	result
CCCOc1ccc(OC)c(F)c1C(=O)c1ccc(C(=O)N[C@@H]2CNC[C@H]2NC(=O)c2ccc3[nH]ncc3c2)cc1	enzyme activity	inhibitor		10 µM	remaining activity	106%
O=c1nc(-c2ccccn2)sc2ccccc12	binding		competition with immobilised ligand	1 µM	remaining binding	78%
Cc1cnc(NC2CCOCC2)nc1-n1cnc(C(=O)NC(CN)c2cc(F)cc(Cl)c2)c1 (stereo not drawn)	enzyme activity	inhibitor	radiometric	1 µM	remaining activity	98%
CC1=C(C#N)C(c2ccc3c(c2)c(NC(=O)c2ccccc2C)nn3C)C(C#N)=C(C)N1	cell-free assay		competition with immobilised ligand	1 µM	remaining binding	74%
Cc1ccc(C(=O)NCc2ccsc2)cc1C#Cc1cn(C(C)C)c2ncnc(N)c12	enzyme activity	inhibitor		1 µM	activity vs control	112%
O=C(NC[C@@H]1[C@H]2CN(C(=O)OCc3cc(C(F)(F)F)cc(C(F)(F)F)c3)C[C@@H]12)c1ccc2[nH]nnc2c1	cell-free assay		competition with immobilised ligand	1 µM	remaining binding	94%
Cc1ccc(Nc2nccc(N(C)c3ccc4c(C)n(C)nc4c3)n2)cc1S(N)(=O)=O	enzyme activity	inhibitor		10 µM	inhibition	-4%
CCCOc1ccc([C@H]2[C@H](C(=O)O)[C@@H](c3ccc4c(c3)OCO4)CN2CC(=O)Nc2c(CC)cccc2CC)cc1	cell-free assay		competition with immobilised ligand	1 µM	remaining binding	100%
Nc1ncnc2occ(-c3ccc(NC(=O)Nc4cc(C(F)(F)F)ccc4F)cc3)c12	cell-free assay	inhibitor		20 µM	remaining signal	3.7%
CCN(CC)CCNC(=O)c1c(C)[nH]c(/C=C2\C(=O)Nc3ccc(F)cc32)c1C	enzyme activity	inhibitor		0.3 µM	inhibition	52%
Cc1cc(C)c(-n2ccn3nc(-c4cccnc4)cc23)cc1NC(=O)c1cc(C#N)cc(S(F)(F)(F)(F)F)c1	cell-free assay		competition with immobilised ligand	0.1 µM	remaining binding	66.2%
N[C@@H]1CCN(c2nccc(-c3cnn4ncccc34)n2)C1	binding			1 µM	remaining binding	91%
O=C1NC(=O)c2cc(Nc3ccc(F)cc3)c(Nc3ccc(F)cc3)cc21	cell-free assay			0.5 µM	remaining signal	98.8%
Cn1c(=O)n(-c2ccc(C(C)(C)C#N)cc2)c2c3cc(-c4cnc5ccccc5c4)ccc3ncc21	enzyme activity	inhibitor		10 µM	remaining activity	67%
O=C(Nc1cnn(-c2csc(C(=O)NC3COC3)c2)c1)Nc1c(F)cccc1Cl	enzyme activity	inhibitor		5 µM	remaining activity	109%
CS(=O)(=O)N1CCCC(NC(=O)[C@H](CCC2CCCCC2)NC(=O)c2ccc(CNc3ncnc4c3nnn4-c3ccccc3)cc2)C1 (stereo partly drawn)	cell-free assay		competition with immobilised ligand	0.1 µM	remaining binding	100%
COc1cccc2c(NCc3ccccc3)nc(-n3c(N)nc4ccccc43)nc12	target engagement in cells	inhibitor	chemoproteomics	20 mM	inhibition	-6.3%
O=C(Nc1cnn(-c2csc(C(=O)NC3COC3)c2)c1)Nc1ccccc1Cl	enzyme activity	inhibitor		5 µM	remaining activity	98%
CC(C)c1ccc(NC(=O)c2cccs2)c(-c2nc3ccccc3[nH]c2=O)c1	enzyme activity	inhibitor		1 µM	activity vs control	106%
CCCCNc1ncc2c(-c3ccc(F)cc3)nn(C[C@H]3CC[C@H](N)CC3)c2n1	target engagement in cells	inhibitor	chemoproteomics	20 mM	inhibition	16%
CN1CC(Oc2cnc(C#N)cc2-c2ccn3nc(NC(=O)C4CC4)cc3c2)C1	enzyme activity	inhibitor		1 µM	inhibition	8%
COc1cc(Nc2cnc(C#N)c(O[C@H](C)CN(C)C)n2)ncc1-c1cnn(C)c1	enzyme activity	inhibitor	radiometric	1 µM	remaining activity	97%
N#CCCc1ccc2c(c1)-c1[nH]c3ccc([N+](=O)[O-])cc3c1CC(=O)N2	cell-free assay			0.5 µM	remaining signal	38.1%
CN(c1ccnc(CNc2nc(Nc3ccc4c(c3)CC(=O)N4)ncc2C(F)(F)F)n1)S(C)(=O)=O	cell-free assay		competition with immobilised ligand	1 µM	remaining binding	48%
CNC(=O)c1cc(Oc2ccc(NC(=O)Nc3ccc(Cl)c(C(F)(F)F)c3)cc2)ccn1	cell-free assay			0.5 µM	remaining signal	101%
C[C@@]1(Cc2ccc(C#N)cc2)C(=O)N(c2cc(Cl)cc(Cl)c2)c2ncc(C(=O)NC3(c4nc(C5CCC5)no4)CC3)n21	cell-free assay		competition with immobilised ligand	1 µM	remaining binding	96%
FC(F)(F)Oc1cccc(-c2cnc3ccc(-c4ccncc4)nn23)c1	enzyme activity	inhibitor	radiometric	5 µM	activity vs control	58%
